PMC2119941 (The Journal of Cell Biology, 1994)
No end group written: not given here.

How the values were obtained:
[1] = molecular target: T1, alpha 5 beta 1 integrin (Homo sapiens, UniProt P05556+P08648); type: binding; details: unrelated cyclic control peptide
[2] = molecular target: alpha 5 beta 1 integrin (UniProt G3HZ55+P08648); test: Cell attachment assay: B2/a27 cells on fibronectin; type: cell-based, human
[3] = molecular target: T1, alpha 5 beta 1 integrin; type: binding; details: control peptide; not shown
[4] = molecular target: T1, alpha 5 beta 1 integrin; type: binding
[5] = molecular target: alpha v beta 3 integrin (Homo sapiens, UniProt P05106+P06756); type: binding
Method in brief: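 Human placental αvβ3 (octyl glucoside extract with 1 mM MnCl2 and 1 mM CaCl2) coated in microtiter wells. Phage incubated 1 h at room temperature, then washed five times. Bound phage infected K91kan bacteria for 10 min at 37°C, then grown in Terrific broth with tetracycline and kanamycin (30 min at 37°C, then overnight at room temperature with shaking). Bacterial growth read as A600.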

[6] = molecular target: alpha IIb beta 3 integrin (Homo sapiens, UniProt P05106+P08514); test: Binding to wells coated with alpha IIb beta 3 integrin
Chain of alpha IIb beta 3 integrin (P08514 32-887 limits assumed): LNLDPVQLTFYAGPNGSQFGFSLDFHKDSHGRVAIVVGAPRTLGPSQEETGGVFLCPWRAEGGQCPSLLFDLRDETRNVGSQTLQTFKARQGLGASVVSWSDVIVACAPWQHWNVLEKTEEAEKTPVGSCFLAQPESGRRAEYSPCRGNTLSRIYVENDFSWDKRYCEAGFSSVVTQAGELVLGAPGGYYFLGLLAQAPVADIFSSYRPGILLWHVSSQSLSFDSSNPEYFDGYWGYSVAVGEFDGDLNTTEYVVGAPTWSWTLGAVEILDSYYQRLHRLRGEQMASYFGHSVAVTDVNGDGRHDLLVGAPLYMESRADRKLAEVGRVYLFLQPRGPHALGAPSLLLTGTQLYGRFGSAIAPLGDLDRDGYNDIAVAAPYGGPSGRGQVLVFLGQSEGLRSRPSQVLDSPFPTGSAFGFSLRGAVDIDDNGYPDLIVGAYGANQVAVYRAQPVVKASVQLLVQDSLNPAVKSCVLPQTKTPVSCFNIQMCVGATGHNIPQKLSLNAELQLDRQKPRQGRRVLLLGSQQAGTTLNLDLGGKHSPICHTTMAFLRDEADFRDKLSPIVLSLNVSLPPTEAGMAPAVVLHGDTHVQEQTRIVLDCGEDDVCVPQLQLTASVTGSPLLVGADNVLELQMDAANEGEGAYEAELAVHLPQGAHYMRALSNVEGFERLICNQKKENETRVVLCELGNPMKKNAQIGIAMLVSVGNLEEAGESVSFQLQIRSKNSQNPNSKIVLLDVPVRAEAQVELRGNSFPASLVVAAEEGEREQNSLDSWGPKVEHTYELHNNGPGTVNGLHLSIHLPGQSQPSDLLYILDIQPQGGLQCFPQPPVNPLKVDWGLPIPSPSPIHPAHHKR
Chain of alpha IIb beta 3 integrin (P05106 27-788): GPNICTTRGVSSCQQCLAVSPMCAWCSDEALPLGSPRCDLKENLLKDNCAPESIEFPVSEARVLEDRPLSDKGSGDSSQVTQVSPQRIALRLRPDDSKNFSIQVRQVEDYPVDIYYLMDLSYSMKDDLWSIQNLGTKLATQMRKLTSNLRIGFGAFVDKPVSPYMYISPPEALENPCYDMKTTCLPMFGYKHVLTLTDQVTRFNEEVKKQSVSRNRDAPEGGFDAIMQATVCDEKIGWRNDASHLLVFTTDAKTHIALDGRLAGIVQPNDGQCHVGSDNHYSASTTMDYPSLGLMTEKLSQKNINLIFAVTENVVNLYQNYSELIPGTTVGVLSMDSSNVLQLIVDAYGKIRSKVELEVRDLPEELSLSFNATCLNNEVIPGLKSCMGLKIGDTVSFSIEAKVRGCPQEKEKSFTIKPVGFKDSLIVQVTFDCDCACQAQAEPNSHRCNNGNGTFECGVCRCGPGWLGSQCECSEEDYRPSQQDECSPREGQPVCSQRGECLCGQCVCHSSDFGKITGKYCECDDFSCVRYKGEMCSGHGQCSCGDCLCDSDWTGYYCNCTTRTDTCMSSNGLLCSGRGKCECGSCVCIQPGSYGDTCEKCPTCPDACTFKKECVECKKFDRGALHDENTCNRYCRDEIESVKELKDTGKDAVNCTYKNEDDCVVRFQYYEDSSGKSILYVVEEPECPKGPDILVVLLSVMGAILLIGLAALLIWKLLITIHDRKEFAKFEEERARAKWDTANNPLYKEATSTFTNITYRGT

T1 sequence (P08648 42-894 limits assumed): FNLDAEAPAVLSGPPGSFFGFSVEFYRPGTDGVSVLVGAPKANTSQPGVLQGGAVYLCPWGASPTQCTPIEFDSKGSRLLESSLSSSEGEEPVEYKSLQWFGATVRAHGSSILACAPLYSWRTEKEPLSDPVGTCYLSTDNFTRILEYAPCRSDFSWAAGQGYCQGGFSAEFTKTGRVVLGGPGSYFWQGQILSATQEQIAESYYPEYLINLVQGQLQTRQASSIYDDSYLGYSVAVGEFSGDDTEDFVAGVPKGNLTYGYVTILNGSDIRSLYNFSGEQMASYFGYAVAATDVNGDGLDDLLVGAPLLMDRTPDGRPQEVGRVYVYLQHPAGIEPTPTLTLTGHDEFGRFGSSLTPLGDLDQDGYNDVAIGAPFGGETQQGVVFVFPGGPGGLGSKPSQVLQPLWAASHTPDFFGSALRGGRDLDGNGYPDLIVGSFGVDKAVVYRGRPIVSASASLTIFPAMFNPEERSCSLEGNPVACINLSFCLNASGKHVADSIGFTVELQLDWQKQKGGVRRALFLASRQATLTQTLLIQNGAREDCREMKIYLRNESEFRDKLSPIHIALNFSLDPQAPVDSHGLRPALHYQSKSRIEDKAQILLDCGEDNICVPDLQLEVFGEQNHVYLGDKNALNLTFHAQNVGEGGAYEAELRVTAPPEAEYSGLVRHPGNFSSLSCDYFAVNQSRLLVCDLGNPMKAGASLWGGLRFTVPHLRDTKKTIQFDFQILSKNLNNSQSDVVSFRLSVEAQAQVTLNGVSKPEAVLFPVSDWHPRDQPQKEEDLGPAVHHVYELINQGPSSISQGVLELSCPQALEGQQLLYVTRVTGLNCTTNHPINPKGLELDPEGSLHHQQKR
T1 sequence (P08648 895-1049 limits assumed): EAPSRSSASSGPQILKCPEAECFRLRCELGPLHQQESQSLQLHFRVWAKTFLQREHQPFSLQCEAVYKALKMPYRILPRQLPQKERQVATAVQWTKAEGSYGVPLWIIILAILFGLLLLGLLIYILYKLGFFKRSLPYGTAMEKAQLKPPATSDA
T1 sequence (P05556 21-798): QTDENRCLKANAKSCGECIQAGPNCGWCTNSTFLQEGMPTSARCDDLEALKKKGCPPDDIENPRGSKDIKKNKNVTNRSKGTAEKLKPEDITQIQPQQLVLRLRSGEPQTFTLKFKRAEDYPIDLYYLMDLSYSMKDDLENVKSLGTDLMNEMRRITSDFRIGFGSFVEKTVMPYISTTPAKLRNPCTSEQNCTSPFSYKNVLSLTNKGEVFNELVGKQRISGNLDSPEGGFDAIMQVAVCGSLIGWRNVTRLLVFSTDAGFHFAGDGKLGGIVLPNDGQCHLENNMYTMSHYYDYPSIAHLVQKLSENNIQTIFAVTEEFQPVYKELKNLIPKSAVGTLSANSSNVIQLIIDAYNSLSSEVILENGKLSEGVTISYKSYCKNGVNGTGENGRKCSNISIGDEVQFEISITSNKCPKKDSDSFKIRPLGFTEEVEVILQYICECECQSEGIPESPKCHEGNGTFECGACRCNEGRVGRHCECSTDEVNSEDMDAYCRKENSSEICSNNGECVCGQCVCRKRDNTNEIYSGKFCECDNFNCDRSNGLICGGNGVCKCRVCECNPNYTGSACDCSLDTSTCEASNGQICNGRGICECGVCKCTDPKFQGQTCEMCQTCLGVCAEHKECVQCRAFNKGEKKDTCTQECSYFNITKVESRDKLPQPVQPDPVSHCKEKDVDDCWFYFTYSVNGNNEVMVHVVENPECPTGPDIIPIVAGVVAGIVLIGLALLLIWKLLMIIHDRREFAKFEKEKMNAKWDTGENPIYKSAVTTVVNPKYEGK
Chain of alpha 5 beta 1 integrin (UniProt G3HZ55+P08648) (P08648 42-894 limits assumed): as the sequence (P08648 42-894 limits assumed) above
Chain of alpha 5 beta 1 integrin (UniProt G3HZ55+P08648) (P08648 895-1049 limits assumed): as the sequence (P08648 895-1049 limits assumed) above
Chain of alpha 5 beta 1 integrin (UniProt G3HZ55+P08648) (G3HZ55 21-798): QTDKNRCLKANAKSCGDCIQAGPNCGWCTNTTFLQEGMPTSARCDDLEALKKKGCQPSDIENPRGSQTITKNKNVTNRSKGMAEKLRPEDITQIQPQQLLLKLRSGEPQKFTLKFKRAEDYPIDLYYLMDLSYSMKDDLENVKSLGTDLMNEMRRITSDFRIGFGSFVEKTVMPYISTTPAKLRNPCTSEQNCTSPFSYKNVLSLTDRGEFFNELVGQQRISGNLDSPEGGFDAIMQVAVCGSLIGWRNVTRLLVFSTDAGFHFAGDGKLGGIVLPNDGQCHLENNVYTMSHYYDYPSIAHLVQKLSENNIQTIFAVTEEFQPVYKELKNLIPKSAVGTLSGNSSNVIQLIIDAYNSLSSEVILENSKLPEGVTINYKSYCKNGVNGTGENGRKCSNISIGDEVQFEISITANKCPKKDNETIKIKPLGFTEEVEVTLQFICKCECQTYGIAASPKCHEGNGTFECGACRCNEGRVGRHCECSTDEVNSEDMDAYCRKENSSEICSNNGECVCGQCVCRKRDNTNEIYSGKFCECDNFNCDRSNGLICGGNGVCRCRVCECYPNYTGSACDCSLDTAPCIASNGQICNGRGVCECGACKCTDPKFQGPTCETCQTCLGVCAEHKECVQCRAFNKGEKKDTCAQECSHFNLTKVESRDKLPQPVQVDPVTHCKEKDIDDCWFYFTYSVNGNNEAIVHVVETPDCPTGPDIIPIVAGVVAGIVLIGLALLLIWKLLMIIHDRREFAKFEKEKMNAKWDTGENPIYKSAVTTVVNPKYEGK

Substance	Binding of phage clone to microtiter wells coated with alpha 5 beta 1 [4]	also measured
GA*CSPYFLRLC*GA (disulfide)	–	Effect on binding of 125I-labeled fibronectin to alpha 5 beta 1 [1]: no significant effect
GACRRETAWACGA [GACRRETAWACGA not cyclized]	–	Activity of peptide not cyclized by oxidation ([2]; relative to cyclic *CRRETAWAC*): reduced activity
GRGESP [reference compound]	–	Effect on binding of RRETAWA-containing phage to alpha 5 beta 1 [3]: no effect; Effect on alpha 5 beta 1-mediated cell attachment to fibronectin ([2]; control peptide): no effect
RGAPRAW (disulfide (positions not given here))	bound weakly	–
RRETAWA (disulfide (positions not given here)) [RRETAWA-phage]	avidly	Binding of phage clone to microtiter wells coated with alpha v beta 3 [5]: only weakly; Binding to the alpha IIb beta 3 integrin [6]: did not bind
STSDVGG (disulfide (positions not given here))	significantly over the background	–
TLVPSRS (disulfide (positions not given here))	significantly over the background	–
VFSIAHE (disulfide (positions not given here))	significantly over the background	–
VRLNSLA (disulfide)	significantly over the background	–
